According to ChEMBL document CHEMBL3593207, “Imidazole clubbed 1,3,4-oxadiazole derivatives as potential antifungal agents” (2015):
Values after ≈ are worked out from the molar mass of the structure shown. Each block holds one molecule with its values, some of them ahead of it.

Experiments:
Candida albicans [1] = assay: Antifungal activity against clinical isolates of Candida albicans 2779 at 2 times MIC after 48 hrs by disc diffusion assay; assay type: functional
Summary of the method: (§1)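 Cells (10^3 cells ml−1) grown in YPD were mixed into molten agar (~40 °C) and poured into 100-mm plates. Filter discs (4 mm) were spotted with 10 µl of compound at 1/2 × MIC, MIC or 2 × MIC. Fluconazole and 1% DMSO were the controls. Plates were incubated at 37 °C for 48 h and inhibition zone diameters recorded in mm.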

Candida tropicalis [2] = assay: Antifungal activity against clinical isolates of Candida tropicalis 2029 at MIC after 48 hrs by disc diffusion assay; assay type: functional; summary of the method: as §1
Candida albicans [3] = assay: Antifungal activity against clinical isolates of Candida albicans 2779 at MIC after 48 hrs by disc diffusion assay; assay type: functional; summary of the method: as §1
Candida tropicalis [4] = assay: Antifungal activity against Candida tropicalis ATCC 750 by broth microdilution assay; assay type: functional
Summary of the method: (§2)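 CLSI M27-A3 broth microdilution. Compounds diluted to 1 mg/ml in 1% DMSO. Fluconazole (1 mg/ml) served as positive control, 1% DMSO as vehicle control, with media and culture controls. Triplicate at each concentration, repeated thrice. Inocula came from YPDA stocks subcultured in broth for 48 h at 37 °C.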

Candida albicans [5] = assay: Cytotoxicity against clinical isolates of Candida albicans 2779 at 1/4 MIC after 24 hrs by WST1 assay; assay type: functional
Summary of the method: (§3)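 Candida cells were exposed to MIC and sub-MIC levels for 24 h in microplates, then to WST-1/CEC dye for 30 min at 37 °C. Plates were shaken 1 min and the reaction stopped with 1% SDS. Formazan was read at 450 nm. % cytotoxicity = 100 × (cell control − experimental)/cell control. Triplicates, mean ± SD.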

Candida tropicalis [6] = assay: Antifungal activity against clinical isolates of Candida tropicalis 2029 by broth microdilution assay; assay type: functional; summary of the method: as §2
Candida albicans [7] = assay: Antifungal activity against Candida albicans ATCC 10261 at 2 times MIC after 48 hrs by disc diffusion assay; assay type: functional; summary of the method: as §1
Candida tropicalis [8] = assay: Antifungal activity against clinical isolates of Candida tropicalis 2356 by broth microdilution assay; assay type: functional; summary of the method: as §2
Candida albicans [9] = assay: Antifungal activity against clinical isolates of Candida albicans 2367 at half MIC after 48 hrs by disc diffusion assay; assay type: functional; summary of the method: as §1
Candida tropicalis [10] = assay: Cytotoxicity against Candida tropicalis ATCC 750 at 1/4 MIC after 24 hrs by WST1 assay
Candida tropicalis [11] = assay: Antifungal activity against Candida tropicalis ATCC 750 at 2 times MIC after 48 hrs by disc diffusion assay; assay type: functional; summary of the method: as §1
Candida albicans [12] = assay: Antifungal activity against clinical isolates of Candida albicans 2779 at half MIC after 48 hrs by disc diffusion assay; assay type: functional; summary of the method: as §1
Candida tropicalis [13] = assay: Inhibition of ergosterol biosynthesis in Candida tropicalis 2029 assessed as ergosterol content at MIC after 16 hrs by spectrophotometer analysis; assay type: functional; parameters: scale not given: the % may be the effect or the level left
Summary of the method: (§4)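 Cells were pelleted and washed, and wet weight taken. Pellets were saponified in 25% alcoholic KOH at 85 °C for 1 h. Sterols were extracted into n-heptane/water. Ergosterol content is expressed relative to untreated control cells.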

Candida tropicalis [14] = assay: Antifungal activity against clinical isolates of Candida tropicalis 2356 at half MIC after 48 hrs by disc diffusion assay; assay type: functional; summary of the method: as §1
Candida albicans [15] = assay: Inhibition of ergosterol biosynthesis in Candida albicans ATCC 10261 assessed as ergosterol content at 1/2 MIC after 16 hrs by spectrophotometer analysis; assay type: functional; parameters: scale not given: the % may be the effect or the level left; summary of the method: as §4
Candida albicans [16] = assay: Antifungal activity against clinical isolates of Candida albicans 2367 by broth microdilution assay; assay type: functional; summary of the method: as §2
Candida albicans [17] = assay: Inhibition of ergosterol biosynthesis in Candida albicans 2367 assessed as ergosterol content at MIC after 16 hrs by spectrophotometer analysis; assay type: functional; parameters: scale not given: the % may be the effect or the level left; summary of the method: as §4
Candida albicans [18] = assay: Inhibition of ergosterol biosynthesis in Candida albicans 2323 assessed as ergosterol content at 1/2 MIC after 16 hrs by spectrophotometer analysis; assay type: functional; parameters: scale not given: the % may be the effect or the level left; summary of the method: as §4
Candida tropicalis [19] = assay: Inhibition of ergosterol biosynthesis in Candida tropicalis 2356 assessed as ergosterol content at MIC after 16 hrs by spectrophotometer analysis; assay type: functional; parameters: scale not given: the % may be the effect or the level left; summary of the method: as §4
Candida albicans [20] = assay: Inhibition of ergosterol biosynthesis in Candida albicans 2779 assessed as ergosterol content at MIC after 16 hrs by spectrophotometer analysis; assay type: functional; parameters: scale not given: the % may be the effect or the level left; summary of the method: as §4
Candida albicans [21] = assay: Antifungal activity against clinical isolates of Candida albicans 2323 at half MIC after 48 hrs by disc diffusion assay; assay type: functional; summary of the method: as §1
Candida albicans [22] = assay: Antifungal activity against clinical isolates of Candida albicans 2323 by broth microdilution assay; assay type: functional; summary of the method: as §2
Candida tropicalis [23] = assay: Inhibition of ergosterol biosynthesis in Candida tropicalis 2356 assessed as ergosterol content at 1/2 MIC after 16 hrs by spectrophotometer analysis; assay type: functional; parameters: scale not given: the % may be the effect or the level left; summary of the method: as §4
Candida tropicalis [24] = assay: Cytotoxicity against Candida tropicalis ATCC 750 at 1/2 MIC after 24 hrs by WST1 assay
Candida albicans [25] = assay: Antifungal activity against clinical isolates of Candida albicans 2779 by broth microdilution assay; assay type: functional; summary of the method: as §2
Candida tropicalis [26] = assay: Antifungal activity against clinical isolates of Candida tropicalis 2356 at MIC after 48 hrs by disc diffusion assay; assay type: functional; summary of the method: as §1
Candida tropicalis [27] = assay: Antifungal activity against clinical isolates of Candida tropicalis 2356 at 2 times MIC after 48 hrs by disc diffusion assay; assay type: functional; summary of the method: as §1
Candida tropicalis [28] = assay: Cytotoxicity against Candida tropicalis ATCC 750 at MIC after 24 hrs by WST1 assay
Candida albicans [29] = assay: Inhibition of ergosterol biosynthesis in Candida albicans 2367 assessed as ergosterol content at 1/2 MIC after 16 hrs by spectrophotometer analysis; assay type: functional; parameters: scale not given: the % may be the effect or the level left; summary of the method: as §4
Candida albicans [30] = assay: Antifungal activity against clinical isolates of Candida albicans 2367 at 2 times MIC after 48 hrs by disc diffusion assay; assay type: functional; summary of the method: as §1
Candida albicans [31] = assay: Inhibition of ergosterol biosynthesis in Candida albicans 2323 assessed as ergosterol content at MIC after 16 hrs by spectrophotometer analysis; assay type: functional; parameters: scale not given: the % may be the effect or the level left; summary of the method: as §4
Candida albicans [32] = assay: Antifungal activity against Candida albicans ATCC 10261 at half MIC after 48 hrs by disc diffusion assay; assay type: functional; summary of the method: as §1
Candida tropicalis [33] = assay: Antifungal activity against Candida tropicalis ATCC 750 at half MIC after 48 hrs by disc diffusion assay; assay type: functional; summary of the method: as §1
Candida albicans [34] = assay: Cytotoxicity against Candida albicans ATCC 10261 at 1/2 MIC after 24 hrs by WST1 assay; assay type: functional; summary of the method: as §3
Candida albicans [35] = assay: Antifungal activity against clinical isolates of Candida albicans 2323 at MIC after 48 hrs by disc diffusion assay; assay type: functional; summary of the method: as §1
Candida albicans [36] = assay: Cytotoxicity against Candida albicans ATCC 10261 at 1/4 MIC after 24 hrs by WST1 assay; assay type: functional; summary of the method: as §3
Candida albicans [37] = assay: Inhibition of ergosterol biosynthesis in Candida albicans ATCC 10261 assessed as ergosterol content at MIC after 16 hrs by spectrophotometer analysis; assay type: functional; parameters: scale not given: the % may be the effect or the level left; summary of the method: as §4
Candida albicans [38] = assay: Cytotoxicity against Candida albicans ATCC 10261 at MIC after 24 hrs by WST1 assay; assay type: functional; summary of the method: as §3
Candida albicans [39] = assay: Antifungal activity against clinical isolates of Candida albicans 2367 at MIC after 48 hrs by disc diffusion assay; assay type: functional; summary of the method: as §1
Candida tropicalis [40] = assay: Inhibition of ergosterol biosynthesis in Candida tropicalis ATCC 750 assessed as ergosterol content at MIC after 16 hrs by spectrophotometer analysis; assay type: functional; parameters: scale not given: the % may be the effect or the level left
Summary of the method: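 Cells were harvested, washed, and wet pellet weight recorded. Pellets were saponified in 3 mL 25% alcoholic KOH at 85 °C for 1 h, then sterols extracted into n-heptane. Ergosterol is expressed relative to untreated control cells.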

Candida albicans [41] = assay: Antifungal activity against Candida albicans ATCC 10261 by broth microdilution assay; assay type: functional; summary of the method: as §2
Candida albicans [42] = assay: Antifungal activity against Candida albicans ATCC 10261 at MIC after 48 hrs by disc diffusion assay; assay type: functional; summary of the method: as §1
Candida tropicalis [43] = assay: Antifungal activity against Candida tropicalis ATCC 750 at MIC after 48 hrs by disc diffusion assay; assay type: functional; summary of the method: as §1
Candida albicans [44] = assay: Antifungal activity against clinical isolates of Candida albicans 2323 at 2 times MIC after 48 hrs by disc diffusion assay; assay type: functional; summary of the method: as §1
Candida albicans [45] = assay: Inhibition of ergosterol biosynthesis in Candida albicans 2779 assessed as ergosterol content at 1/2 MIC after 16 hrs by spectrophotometer analysis; assay type: functional; parameters: scale not given: the % may be the effect or the level left; summary of the method: as §4
Candida tropicalis [46] = assay: Antifungal activity against clinical isolates of Candida tropicalis 2029 at half MIC after 48 hrs by disc diffusion assay; assay type: functional; summary of the method: as §1
Candida tropicalis [47] = assay: Inhibition of ergosterol biosynthesis in Candida tropicalis ATCC 750 assessed as ergosterol content at 1/2 MIC after 16 hrs by spectrophotometer analysis; assay type: functional; parameters: scale not given: the % may be the effect or the level left; summary of the method: as §4
Candida tropicalis [48] = assay: Antifungal activity against clinical isolates of Candida tropicalis 2029 at 2 times MIC after 48 hrs by disc diffusion assay; assay type: functional; summary of the method: as §1
Candida tropicalis [49] = assay: Inhibition of ergosterol biosynthesis in Candida tropicalis 2029 assessed as ergosterol content at 1/2 MIC after 16 hrs by spectrophotometer analysis; assay type: functional; parameters: scale not given: the % may be the effect or the level left; summary of the method: as §4

MIC (Candida tropicalis [4]): 16 µg/mL (≈ 42.5 µM) | MIC (Candida tropicalis [6]): 16 µg/mL (≈ 42.5 µM) | MIC (Candida tropicalis [8]): 64 µg/mL (≈ 170 µM) | MIC (Candida albicans [16]): 16 µg/mL (≈ 42.5 µM) | MIC (Candida albicans [22]): 16 µg/mL (≈ 42.5 µM) | MIC (Candida albicans [25]): 32 µg/mL (≈ 85 µM) | MIC (Candida albicans [41]): 8 µg/mL (≈ 21.3 µM)
Structure (SMILES): CCc1ccnc(-c2nccn2Cc2nnc(-c3ccc([N+](=O)[O-])cc3)o2)c1
inhibition zone (IZ) (Candida albicans [1]): 11 mm | inhibition zone (IZ) (Candida tropicalis [2]): 8 mm | inhibition zone (IZ) (Candida albicans [3]): 8 mm | Activity (Candida albicans [5]): 8.02% | inhibition zone (IZ) (Candida albicans [7]): 15 mm | inhibition zone (IZ) (Candida albicans [9]): 1 mm | Activity (Candida tropicalis [10]): 15.6% | inhibition zone (IZ) (Candida tropicalis [11]): 14 mm | inhibition zone (IZ) (Candida albicans [12]): 2 mm | Activity (Candida tropicalis [13]): 89% | inhibition zone (IZ) (Candida tropicalis [14]): 1 mm | Activity (Candida albicans [15]): 43% | Activity (Candida albicans [17]): 86% | Activity (Candida albicans [18]): 31% | Activity (Candida tropicalis [19]): 91% | Activity (Candida albicans [20]): 89% | inhibition zone (IZ) (Candida albicans [21]): 0 mm | Activity (Candida tropicalis [23]): 59% | Activity (Candida tropicalis [24]): 35.57% | inhibition zone (IZ) (Candida tropicalis [26]): 4 mm | inhibition zone (IZ) (Candida tropicalis [27]): 9 mm | Activity (Candida tropicalis [28]): 57.94% | Activity (Candida albicans [29]): 47% | inhibition zone (IZ) (Candida albicans [30]): 8 mm | Activity (Candida albicans [31]): 87% | inhibition zone (IZ) (Candida albicans [32]): 3 mm | inhibition zone (IZ) (Candida tropicalis [33]): 1 mm | Activity (Candida albicans [34]): 35.57% | inhibition zone (IZ) (Candida albicans [35]): 5 mm | Activity (Candida albicans [36]): 16.88% | Activity (Candida albicans [37]): 99% | Activity (Candida albicans [38]): 57.94% | inhibition zone (IZ) (Candida albicans [39]): 5 mm | Activity (Candida tropicalis [40]): 100% | inhibition zone (IZ) (Candida albicans [42]): 11 mm | inhibition zone (IZ) (Candida tropicalis [43]): 9 mm | inhibition zone (IZ) (Candida albicans [44]): 9 mm | Activity (Candida albicans [45]): 45% | inhibition zone (IZ) (Candida tropicalis [46]): 3 mm | Activity (Candida tropicalis [47]): 57% | inhibition zone (IZ) (Candida tropicalis [48]): 12 mm | Activity (Candida tropicalis [49]): 52%

MIC (Candida tropicalis [4]): > 1000 µg/mL | MIC (Candida tropicalis [6]): > 1000 µg/mL | MIC (Candida tropicalis [8]): > 1000 µg/mL | MIC (Candida albicans [16]): > 1000 µg/mL | MIC (Candida albicans [22]): > 1000 µg/mL | MIC (Candida albicans [25]): > 1000 µg/mL | MIC (Candida albicans [41]): > 1000 µg/mL
Structure (SMILES): CCc1ccnc(-c2nccn2Cc2nnc(-c3ccccc3)o2)c1
